High-throughput results from PubChem.
CXCR6 inh: CXCR6 receptor inhibitors, primary screen, cell-based, beta-arrestin, luminescence, CHO-K1 PathHunter, 1536-well. inhibition, % at 20 µM. AID 602244, 2012. actives 0.36% (n = 360,000); in the data active = inhibition above about 34%, passing the limit was not always enough;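 also: antagonist mode with CXCL16 agonist at 10 nM final; 0% = 10 nM CXCL16 with DMSO and 100% = unstimulated wells without agonist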
CCR6 antag: CCR6 receptor antagonists, primary screen, cell-based, CHO-K1, luminescence, beta-arrestin, uHTS; inhibition, % at 20 µM; actives 0.49% (n = 340,000); C-C chemokine receptor type 6 (Homo sapiens), P51684; AID 493098, 2011; CHO-K1 CCR6 PathHunter beta-arrestin, CCL20-stimulated;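 active = compounds whose inhibition of the agonist-driven luminescence signal at 20 µM reaches about 50%, limit read from the data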;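 also: cells stimulated with CCL20 at 14 nM final; plate controls were DMSO with CCL20 for no effect and DMSO without agonist for full effect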
EBI2 antag: EBI2 receptor antagonists, beta-arrestin recruitment, primary screen, cell-based, luminescence, 7a,25-OHC stimulation, uHTS; G-protein coupled receptor 183 (Homo sapiens), P32249; 7a,25-OHC stimulated; inhibition, % at 5 µM; actives 0.81% (n = 360,000); in the data active = inhibition above about 38%;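 also: enzyme fragment complementation signal reports receptor beta-arrestin coupling in cells; 0% = agonist plus DMSO wells and 100% = wells without agonist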
Target sequence (P32249 whole entry, looked up, the tested form may be a part): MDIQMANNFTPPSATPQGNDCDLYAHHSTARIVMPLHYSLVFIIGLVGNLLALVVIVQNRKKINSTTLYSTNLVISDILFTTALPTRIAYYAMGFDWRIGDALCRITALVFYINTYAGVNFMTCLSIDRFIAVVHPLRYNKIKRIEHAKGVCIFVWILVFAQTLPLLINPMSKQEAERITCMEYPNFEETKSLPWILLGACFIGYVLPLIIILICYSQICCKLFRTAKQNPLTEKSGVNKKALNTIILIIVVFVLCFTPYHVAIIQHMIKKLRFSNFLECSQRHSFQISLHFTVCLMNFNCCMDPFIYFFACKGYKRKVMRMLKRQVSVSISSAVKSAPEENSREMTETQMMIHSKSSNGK
APJ ag: agonists of human apelin receptor APJ, primary screen, CHO-K1 cells, PathHunter beta-arrestin, luminescence; AID 2520, 2010; 0% DMSO wells, 100% apelin; P35414; activation, % at 20 µM; actives 0.11% (n = 330,000);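 active = activation more than six SD over the plate average, tested at 20 µM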;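 also: 0% = DMSO alone and 100% = apelin-13 at 10 nM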
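Assay system – PathHunter CHO-K1 APJ (AGTRL-1) beta-arrestin reporter cells · Compound – one dose, 20 µM compound, 1% DMSO · Timing – compound 90 min 25 °C, reagent 1 h · Measured by – luminescence from split beta-galactosidase complementation, Galacton Star/Emerald II substrate · Measure – beta-arrestin recruitment to APJ as agonist activity, luminescent signal · Benchmarks – DMSO vs Apelin-13 10 nM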
APJ antagonist: antagonists of human apelin receptor APJ, primary screen, CHO-K1 cells, beta-arrestin complementation, luminescence | actives 0.32% (n = 330,000) | P35414 | inhibition, % at 20 µM;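 active = inhibition above about 40% at 20 µM, limit read from the data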;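 also: cells challenged with 10 nM apelin-13 agonist together with compound; plate controls were apelin-13 plus DMSO wells for no effect and DMSO wells lacking apelin-13 for full effect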
Active calls of the source: *. Most compounds without a hit are left out; they make up all but 1.5% or so of the library.

For CC(C)(C)c1cnnn1-c1ccc(C(=O)CCl)cc1 the results were CXCR6 inh 12, CCR6 antag 65*, EBI2 antag 8, APJ ag -4 and APJ antagonist 20.
For Cc1ccc(S(=O)(=O)N2CCN(C(=O)COC(=O)COc3ccc(Br)cc3)CC2)c(C)c1 the results were CXCR6 inh 5, CCR6 antag -10 and EBI2 antag -10.
Screening Cc1c(C#N)c(O)n(C)c(=O)c1N=Nc1ccc(S(N)(=O)=O)cc1 returned CXCR6 inh 25, CCR6 antag 52* and EBI2 antag 2.
For CC(=O)N(c1ccccc1C)C1CCCC1 the results were CXCR6 inh -4, CCR6 antag 6, EBI2 antag -7, APJ ag 1 and APJ antagonist 5.
`Cc1c(Cc2ccc3c(c2)OCO3)sc(NC(=O)c2ccccc2)c1C(N)=O` gave CXCR6 inh -2, CCR6 antag 12, EBI2 antag 7, APJ ag -1 and APJ antagonist -3.
Screening CCOC(=O)C1=C(O)/C(=C/c2cn(CC(=O)NCC3CCCO3)c3ccccc23)SC1=Nc1ccc(C)cc1 (configuration not stated) returned CXCR6 inh 12, CCR6 antag 16, EBI2 antag 49*, APJ ag -11 and APJ antagonist 17.
CCN(CC(=O)Nc1ccc(OC(F)F)cc1)C1CCCCC1 was read as CXCR6 inh 8, CCR6 antag 0, EBI2 antag 4, APJ ag -5 and APJ antagonist 2.
`CCCn1nnc(NC(=S)NC(=O)c2ccc(-c3ccc(Br)cc3)o2)n1` gave CXCR6 inh 31, CCR6 antag 59*, EBI2 antag 8, APJ ag -9 and APJ antagonist 14.
Screening C#CCN(C[C@@H]1[C@@H](OC(=O)NCc2ccccc2F)[C@@H](OC(=O)NCc2ccccc2F)Cn2c(=O)ccc(=O)n21)S(=O)(=O)c1ccc(C)cc1 returned CXCR6 inh -1 and EBI2 antag 55*.
For Nc1c(N)c2ccccc2oc1=O the results were CXCR6 inh -1, CCR6 antag 8, EBI2 antag -13, APJ ag -1 and APJ antagonist 6.
`CC(=O)Nc1cc(-c2ccc(N)cc2)cn2c(-c3cccc(C(F)(F)F)c3)cnc12` gave CXCR6 inh -3 and EBI2 antag 9.
Screening CCCC(=O)N(C1CC(C)C(C#N)(C#N)C1(C#N)C#N)N(C)C (configuration not stated) returned CXCR6 inh 81*, CCR6 antag 94*, EBI2 antag 30, APJ ag -5 and APJ antagonist 32.
For FC(F)(F)c1cnc(NNC(=S)Nc2ccccc2Cl)c(Cl)c1 the results were CXCR6 inh 82*, CCR6 antag 85*, EBI2 antag 17, APJ ag 1 and APJ antagonist 37.
Screening COc1ccccc1N(C(C)=O)C1=C(Cl)C(=O)c2ccccc2C1=O returned CXCR6 inh 96* and EBI2 antag 3.
Screening O=C(ONc1ccc(N=NC(=O)c2ccccc2O)cc1)c1ccccc1 returned CXCR6 inh 34, CCR6 antag 56*, EBI2 antag 7, APJ ag -7 and APJ antagonist 34.
For O=C(O)c1cc(O)c2c(c1)[C@H]([C@H]1c3cc(C(=O)O)cc(O)c3C(=O)c3c(O[C@@H]4O[C@H](CO)[C@@H](O)[C@H](O)[C@H]4O)cccc31)c1cccc(OC3O[C@H](CO)[C@@H](O)[C@H](O)[C@H]3O)c1C2=O (some centres not stated) the results were CXCR6 inh 3, CCR6 antag 88*, EBI2 antag -11, APJ ag 12 and APJ antagonist 11.
`Cc1ccc(CNC(=O)Cn2ccc3cc(S(=O)(=O)N4CCCCCC4)ccc32)cc1` gave CXCR6 inh -11, CCR6 antag 27, EBI2 antag 18, APJ ag 6 and APJ antagonist -21.
For COc1ccc(C2CC(c3ccc(Br)cc3)=NN2C(=O)CN2CCCC2)cc1 (configuration not stated) the results were CXCR6 inh 13, CCR6 antag 15, EBI2 antag 8, APJ ag -2 and APJ antagonist 2.
CN(Cc1nc2ccccc2c(=O)[nH]1)C(=O)c1cccc(S(=O)(=O)N2CCc3ccccc32)c1 was read as CXCR6 inh 7, CCR6 antag 10, EBI2 antag 15, APJ ag -4 and APJ antagonist -7.
CCc1nc2ccc(C(=O)Nc3ccc(Cl)c(Cl)c3)cn2c1N(C)Cc1ccc(OC)cc1 was read as CXCR6 inh -12 and EBI2 antag 9.
`O=[N+]([O-])/C=C/c1cn(Cc2ccccc2)c2ccccc12` gave CXCR6 inh 14, CCR6 antag 32, EBI2 antag -26, APJ ag -3 and APJ antagonist 19.
`O=C(NCCc1c[nH]c2ccccc12)C(=O)NCC1OCCCN1S(=O)(=O)c1cccs1` (configuration not stated) gave CXCR6 inh 4, CCR6 antag 8, EBI2 antag 1, APJ ag -4 and APJ antagonist -21.
Screening Cc1cccc(N2CCN(C(=O)Cn3sc4nc(C)cc(C)c4c3=O)CC2C)c1 (configuration not stated) returned CXCR6 inh 8, CCR6 antag 72*, EBI2 antag 7, APJ ag 8 and APJ antagonist 6.
`CC(C)SC1=NC(C)(C)C=C(/C=C/c2c(Cl)cccc2Cl)N1` gave CXCR6 inh 9, CCR6 antag 52*, EBI2 antag 0, APJ ag -1 and APJ antagonist 11.
CC(=NNc1nc2ccccc2s1)c1ccncn1 was read as CXCR6 inh 45*, CCR6 antag 54* and EBI2 antag 55*.
Screening CCOC(=O)/C=C/C(=O)Nc1cccc([N+](=O)[O-])c1 returned CXCR6 inh 85*, EBI2 antag -3, APJ ag -2 and APJ antagonist 7.
`CCOc1cc(N2CCOCC2)c(OCC)cc1NC(=O)COC(=O)c1ccccc1OC(F)F` gave CXCR6 inh 0, CCR6 antag 11, EBI2 antag 22, APJ ag -5 and APJ antagonist 18.
For COc1ccc(CNC(=O)CN(C(=O)CCC(=O)Nc2nccs2)c2ccccc2C)cc1 the results were CXCR6 inh 10, CCR6 antag 7, EBI2 antag 7, APJ ag -3 and APJ antagonist 12.
For Cc1ccc(NC2=C/C(=N/S(=O)(=O)c3cccs3)c3ccccc3C2=O)cc1 the results were CXCR6 inh 33, CCR6 antag 59*, EBI2 antag 32, APJ ag 1 and APJ antagonist 27.
For Cc1ccc(N(C(=O)c2csnn2)C(C(=O)NC2CCCCC2)c2ccncc2)c(C)c1 (configuration not stated) the results were CXCR6 inh -6, CCR6 antag 12, EBI2 antag 8, APJ ag -2 and APJ antagonist 7.
